The record followed here is ChEMBL document CHEMBL1132919, “Structure-activity studies for a novel series of tricyclic substituted hexahydrobenz[e]isoindole alpha(1A) adrenoceptor antagonists as potential agents for the symptomatic treatment of benign prostatic hyperplasia (BPH)” (J Med Chem, 2000).

Structures are written as SMILES.

The species named for experiment [1] is Canis familiaris. The experiment is described as follows: Antagonist dissociation constant in dog prostate. The note with it: Canis lupus familiaris, Prostate gland, read-out: pA2 (converted).
Experiment [2] is filed under the species Rattus norvegicus. The experiment is described as follows: Antagonist dissociation constant in rat spleen. As to conditions: read-out: pA2 (converted).
For experiment [3], the species on record is Rattus norvegicus. The experiment is described as follows: Antagonist dissociation constant in rat vas deferens. The note with it: read-out: pA2 (converted).
In experiment [4] the target is T1, Alpha-1D adrenergic receptor (Rattus norvegicus, UniProt P23944).
T1 sequence (P23944 whole entry): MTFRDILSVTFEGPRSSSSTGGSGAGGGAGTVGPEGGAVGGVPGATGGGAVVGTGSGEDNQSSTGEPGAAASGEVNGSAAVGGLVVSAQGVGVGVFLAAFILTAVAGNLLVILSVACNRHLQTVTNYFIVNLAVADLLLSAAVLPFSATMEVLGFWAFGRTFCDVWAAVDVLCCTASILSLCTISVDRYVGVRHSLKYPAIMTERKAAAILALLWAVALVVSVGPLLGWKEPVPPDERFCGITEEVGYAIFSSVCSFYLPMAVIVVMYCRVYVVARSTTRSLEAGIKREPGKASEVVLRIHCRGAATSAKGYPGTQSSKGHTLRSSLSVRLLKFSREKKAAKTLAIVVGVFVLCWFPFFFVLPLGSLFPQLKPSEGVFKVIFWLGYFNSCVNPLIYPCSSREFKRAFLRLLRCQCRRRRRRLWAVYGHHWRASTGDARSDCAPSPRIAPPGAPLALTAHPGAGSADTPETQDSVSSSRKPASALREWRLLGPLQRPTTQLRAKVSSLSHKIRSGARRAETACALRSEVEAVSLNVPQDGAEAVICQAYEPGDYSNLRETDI
The experiment is described as follows: In vitro binding affinity using [3H]prazosin as radioligand against alpha-1D adrenergic receptor expressed in LTK cell. The format is cell-based. In short, it runs like this: (§1)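 Membranes from mouse LTK- fibroblasts stably expressing cloned hamster α1B or rat α1D, grown in roller bottles, frozen in liquid N2 and stored at -70 °C. Incubated with [3H]-prazosin ~200 pM, ~0.1 mg protein per tube, in 50 mM Tris-HCl pH 7.4 for 60 min at 25 °C; nonspecific binding defined by 10^-5 M phentolamine (final).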

In experiment [5] the target is T2, Alpha-1A adrenergic receptor (Rattus norvegicus, UniProt P43140).
T2 sequence (P43140 whole entry): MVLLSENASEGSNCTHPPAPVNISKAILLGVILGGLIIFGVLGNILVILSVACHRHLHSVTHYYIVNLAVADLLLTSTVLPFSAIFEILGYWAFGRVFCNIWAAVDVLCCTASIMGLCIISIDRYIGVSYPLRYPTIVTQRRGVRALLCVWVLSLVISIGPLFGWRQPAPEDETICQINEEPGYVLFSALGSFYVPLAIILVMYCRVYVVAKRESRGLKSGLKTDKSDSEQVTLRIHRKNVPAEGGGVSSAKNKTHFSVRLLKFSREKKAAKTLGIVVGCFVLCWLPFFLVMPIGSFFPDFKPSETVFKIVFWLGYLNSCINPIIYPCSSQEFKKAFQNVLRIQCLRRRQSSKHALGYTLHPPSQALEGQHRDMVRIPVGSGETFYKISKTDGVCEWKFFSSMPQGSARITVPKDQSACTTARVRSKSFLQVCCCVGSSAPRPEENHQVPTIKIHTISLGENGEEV
Briefly: In vitro binding affinity using [3H]prazosin as radioligand against alpha-1A adrenergic receptor. In a few lines:
(§2)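 Binding to pharmacologically defined α1A site in rat submaxillary gland membranes; [3H]-prazosin ~200 pM, nonspecific binding with 10^-5 M phentolamine (final); ~0.1 mg protein per tube in 50 mM Tris-HCl pH 7.4, 60 min at 25 °C.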

Experiment [6] addresses T3, Alpha-1B adrenergic receptor (Mesocricetus auratus, UniProt P18841).
T3 sequence (P18841 whole entry): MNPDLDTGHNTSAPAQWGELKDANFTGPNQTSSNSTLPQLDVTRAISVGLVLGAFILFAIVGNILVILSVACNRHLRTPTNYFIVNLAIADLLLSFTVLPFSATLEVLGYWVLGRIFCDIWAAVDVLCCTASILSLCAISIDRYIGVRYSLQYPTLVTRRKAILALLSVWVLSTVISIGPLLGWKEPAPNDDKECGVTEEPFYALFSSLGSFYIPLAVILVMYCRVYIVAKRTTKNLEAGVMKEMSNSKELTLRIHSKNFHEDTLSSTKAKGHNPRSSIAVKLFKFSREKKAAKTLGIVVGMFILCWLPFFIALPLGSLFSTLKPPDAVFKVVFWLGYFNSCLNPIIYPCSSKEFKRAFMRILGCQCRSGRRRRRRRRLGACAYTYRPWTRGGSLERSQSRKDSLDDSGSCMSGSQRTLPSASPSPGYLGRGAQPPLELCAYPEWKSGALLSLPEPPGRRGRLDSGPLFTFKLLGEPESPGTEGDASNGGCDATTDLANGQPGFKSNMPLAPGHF
The experiment is described as follows: In vitro binding affinity using [3H]prazosin as radioligand against alpha-1B adrenergic receptor expressed in LTK cell. Type of experiment: cell-based. In short, it runs like this:
as §1

The species named for experiment [7] is Canis familiaris. The experiment is described as follows: (§3) Intraurethral pressure (IUP) in Beagle dogs values are expressed as pseudo pA2 values. As to conditions: Canis lupus familiaris, Urethra, read-out: pA2 (converted).
The species named for experiment [8] is Rattus norvegicus. The experiment is described as follows: Determination of Pseudo pED50 in Spontaneously Hypertensive Rat (SHR) model. Number determinations => 3. The format is functional. In a few lines: (§4)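 Male SHR (300-325 g), briefly anesthetized with Penthrane, catheterized in femoral artery (MAP) and vein (dosing). After 2.5 h recovery and a 30 min predose control period, one iv antagonist dose per rat in an ascending paradigm; MAP and HR recorded over 60 min. Trapezoidal AUC of percent change in MAP (T60 AUC); ED50 is the dose lowering MAP by 50% of normotensive.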

The species named for the next experiment is Cricetulus griseus. The experiment is described as follows: Ratio between Ki(alpha-1b)/Ki(alpha1A).
The species named for experiment [9] is Rattus norvegicus. Briefly: Antagonist dissociation constant in rat spleen, number of determinations => 3. The note with it: read-out: pA2 (converted).
Experiment [10] is filed under the species Rattus norvegicus. Briefly: Antagonist dissociation constant in rat vas deferens, number of determinations => 3. As to conditions: read-out: pA2 (converted).
For experiment [11], the species on record is Canis familiaris. Described as §3. The format is functional, Canis lupus familiaris, Urethra.
The species named for experiment [12] is Rattus norvegicus. Briefly: Pseudo ED50 in Spontaneously Hypertensive Rat (SHR) model. Number determinations => 3. Type of experiment: functional. In short, it runs like this: as §4
Experiment [13] has as its target T3, Alpha-1B adrenergic receptor. Briefly: In vitro binding affinity using [3H]prazosin as radioligand against adrenoceptor alpha 1b expressed in LTK cell. Type of experiment: cell-based. In a few lines:
as §1

Experiment [14] is filed under the species Rattus norvegicus. Briefly: Pseudo ED50 in Spontaneously Hypertensive Rat (SHR) model. The format is functional. In a few lines: as §4
For experiment [15], the species on record is Canis familiaris. Briefly: Antagonist dissociation constant in dog prostate, number of determinations => 3. The note with it: Canis lupus familiaris, Prostate gland; read-out: pA2 (converted).
The target in experiment [16] is T1, Alpha-1D adrenergic receptor. The experiment is described as follows: In vitro binding affinity using [3H]prazosin as radioligand against adrenoceptor alpha 1d expressed in LTK cell. The format is cell-based. In a few lines: as §1
Experiment [17] addresses T2, Alpha-1A adrenergic receptor. Briefly: In vitro binding affinity using [3H]prazosin as radioligand against adrenoceptor alpha 1A. In short, it runs like this: as §2
The species named for experiment [18] is Rattus norvegicus. The experiment is described as follows: Determination Pseudo pED50 in Spontaneously Hypertensive Rat (SHR) model. The format is functional. In a few lines: as §4

For `COc1cccc2c1CC[C@H]1CN(CCn3c(=O)[nH]c4c(sc5ncccc54)c3=O)C[C@@H]21`, the Kb was 1.66 nM in the experiment listed under Canis familiaris [1], 16.2 nM in the experiment listed under Rattus norvegicus [2], 2.24 nM in the experiment listed under Rattus norvegicus [3] and 5.62 nM in the experiment filed under Canis familiaris [7]. In addition, the Ki – broadly, the dissociation constant of the complex between target and ligand, obtained from inhibition or displacement – came to 0.69 nM in [4], 0.59 nM in [5] and 6.12 nM in experiment [6]. Besides, the pED50 in the experiment filed under Rattus norvegicus [8] turned out to be 5.35. Besides, in the experiment filed under Cricetulus griseus, the Selectivity ratio was found to be 10.4.
In the case of `COc1cc2nc(N(C)CCCNC(=O)C3CCCO3)nc(N)c2cc1OC` (stereo not given) [ALFUZOSIN], the Kb in the experiment filed under Rattus norvegicus [9] is 4.9 nM; in the experiment filed under Rattus norvegicus [10], 24.5 nM. This molecule also had an IUP in the experiment filed under Canis familiaris [11] of 6.87. Also, in the experiment filed under Rattus norvegicus [12], the SHR was found to be 6.58.
Regarding `CCOc1ccccc1OCCN[C@H](C)Cc1ccc(OC)c(S(N)(=O)=O)c1` [TAMSULOSIN], the values for the Kb in the experiment filed under Rattus norvegicus [9] and in the experiment listed under Rattus norvegicus [10] were 0.204 nM and 0.339 nM, respectively. This molecule also showed a Ki in [13] of 0.2 nM. This molecule also showed an IUP in the experiment filed under Canis familiaris [11] of 8.87. The molecule also yielded an SHR in the experiment filed under Rattus norvegicus [12] of 7.33.
For the molecule `COc1cc2nc(N3CCN(C(=O)C4CCCO4)CC3)nc(N)c2cc1OC` (stereo not given) [TERAZOSIN], the Kb in the experiment listed under Rattus norvegicus [9] was 2.51 nM. The same molecule came in with an IUP in the experiment filed under Canis familiaris [11] of 7.02. The molecule also showed an SHR in the experiment listed under Rattus norvegicus [12] of 6.64.
With `COc1cccc2c1CC[C@H]1CN(CCn3c(=O)[nH]c4c(sc5cccnc54)c3=O)C[C@@H]21`, the Kb is 0.776 nM in the experiment listed under Canis familiaris [1], 12.9 nM in the experiment filed under Rattus norvegicus [2], 1.17 nM in the experiment listed under Rattus norvegicus [3] and 6.76 nM in the experiment listed under Canis familiaris [7]. The Ki in experiment [4] amounted to 0.51 nM; in [6], 3.39 nM. In the experiment listed under Rattus norvegicus [14], the pED50 was 5.33.
Take `COc1cccc2c1CC[C@H]1CN(CCn3c(=O)[nH]c4c(sc5ncc(Cl)nc54)c3=O)C[C@@H]21`: the Kb in the experiment filed under Canis familiaris [15] was 0.447 nM; in the experiment listed under Rattus norvegicus [9] it was 44.7 nM; in the experiment filed under Rattus norvegicus [10], 1.1 nM. The Ki in [13] was 35.1 nM; in experiment [16], 3.83 nM; in experiment [17], 0.69 nM. This molecule gave an IUP in the experiment listed under Canis familiaris [11] of 8.28. For the same molecule, the SHR in the experiment filed under Rattus norvegicus [12] worked out at 4.77.
For the molecule `COc1cccc2c1CC[C@H]1CN(CCn3c(=O)[nH]c4c(sc5cncnc54)c3=O)C[C@@H]21`, the Ki in experiment [4] worked out at 3.74 nM; in experiment [5], 1.62 nM; in [6], 15.9 nM. The Selectivity ratio in the experiment filed under Cricetulus griseus was 9.8.
As for `COc1cccc2c1CCC1CN(CCCCn3c(=O)[nH]c4c(sc5ccccc54)c3=O)CC21` (cis isomer), the results for the Ki in [4], in experiment [5] and in experiment [6] were 4.77 nM, 7.43 nM and 9.95 nM, respectively. The Selectivity ratio in the experiment filed under Cricetulus griseus stood at 1.33.
For `COc1cccc2c1CC[C@H]1CN(CCn3c(=O)[nH]c4c(sc5ccc(Cl)nc54)c3=O)C[C@@H]21`, the Ki in [13] is 4.15 nM; in [16], 0.61 nM; in experiment [17], 0.38 nM.
Take `COc1cccc2c1CC[C@H]1CN(CCn3c(=O)[nH]c4c(sc5cc(C(F)(F)F)ccc54)c3=O)C[C@@H]21`: the Ki in experiment [4] came out at 6.84 nM; in experiment [5], 9.27 nM; in experiment [6], 23.8 nM. Moreover, the Selectivity ratio in the experiment filed under Cricetulus griseus is 2.56.
`COc1cc2nc(N3CCN(C(=O)C4COc5ccccc5O4)CC3)nc(N)c2cc1OC` (stereo not given) [DOXAZOSIN]: the values for the Kb in the experiment filed under Rattus norvegicus [2], in the experiment filed under Rattus norvegicus [3] and in the experiment filed under Canis familiaris [7] were 0.309 nM, 2.04 nM and 75.9 nM, respectively. Besides, in the experiment filed under Rattus norvegicus [18], the pED50 was found to be 6.5.
For the molecule `COc1cccc2c1CC[C@H]1CN(CCn3c(=O)[nH]c4c(sc5nc(C)c(C)nc54)c3=O)C[C@@H]21`, the inhibition constant Ki in [4] amounted to 3.28 nM; in experiment [5], 0.39 nM; in [6], 13.9 nM. In the experiment filed under Cricetulus griseus, the Selectivity ratio was 35.6.
For `COc1cccc2c1CC[C@H]1CN(CCn3c(=O)[nH]c4c(sc5c(Cl)ccnc54)c3=O)C[C@@H]21`, in that order: 4.16 nM, 3.13 nM, 61.6 nM and 19.7.
As to `COc1cccc2c1CC[C@H]1CN(CCn3c(=O)[nH]c4c(sc5ccc(Cl)cc54)c3=O)C[C@@H]21`, the Ki in [4] came to 0.31 nM; in [5], 0.44 nM; in [6], 1.91 nM. In addition, the Selectivity ratio in the experiment filed under Cricetulus griseus turned out to be 4.34.
As to `COc1cccc2c1CC[C@H]1CN(CCn3c(=O)[nH]c4c(sc5nccnc54)c3=O)C[C@@H]21`, the Ki was found to be 2.06 nM in experiment [4], 0.72 nM in [5] and 12.5 nM in experiment [6]. Moreover, the Selectivity ratio in the experiment listed under Cricetulus griseus turned out to be 17.3.
Take `COc1cccc2c1CC[C@H]1CN(CCn3c(=O)[nH]c4c(sc5ccc(C)cc54)c3=O)C[C@@H]21`: the values for the Ki in experiment [4], in [5] and in experiment [6] were 1.04 nM, 2.16 nM and 4.26 nM, respectively. Besides, the Selectivity ratio in the experiment filed under Cricetulus griseus amounted to 1.97.
